Reference: ChEMBL document CHEMBL5724801, “EUbOPEN Chemogenomics Library - Multiplex” (2024)
“And” between values parts separate entries of the source, which are not always exact repeats. Identical values can stand only once.

System: HEK-293T
Assay: Multiplex assay against HEK293T
Format: toxicity, cell-based
Conditions: human
Method in brief: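 Live cells carried four stains from seeding: Hoechst33342, BioTracker Green Microtubule Cytoskeleton Dye, MitoTracker Red and Annexin V Alexa Fluor 680. They were imaged on a CQ1 microscope at 37°C and 5% CO2 after compound addition. Using CellPathfinder machine-learning gating, cells were split into Hoechst high-intensity objects or normal cells, normal cells into healthy, pyknosed or fragmented nuclei, and pyknosed cells into mitotic or apoptotic; tubulin, mitochondrial-mass and membrane-permeability phenotypes are per cents of healthy-nucleus cells.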

[1] = 12 h, 1 µM, compound concentration 1 uM
[2] = 12 h, 10 µM, compound concentration 10 uM
[3] = 24 h, 1 µM, compound concentration 1 uM
[4] = 24 h, 10 µM, compound concentration 10 uM
[5] = 48 h, 1 µM, compound concentration 1 uM
[6] = 48 h, 10 µM, compound concentration 10 uM

CC(=O)NCCc1c(Cc2ccccc2)[nH]c2ccccc12 [LUZINDOLE]
Population Apoptotic (%) [1]: 38% and 43%
Population Fragmented Nuclei (%) [1]: 7% and 5%
Population Healthy Nuclei (%) [1]: 79% and 80%
Population Hoechst High Intensity Objects (%) [1]: 11% and 8%
Population Membrane Permeable-Phenotype (%) [1]: 0%
Population Mitochondria Different-Phenotype (%) [1]: 54% and 68%
Population Mitotic Cells (%) [1]: 61% and 56%
Population Normal (%) [1]: 88% and 91%
Population Pyknosed Nuclei (%) [1]: 12% and 13%
Population Tubulin-Different-Phenotype (%) [1]: 39% and 27%
Total Cell Count [1]: 412 and 304
Population Apoptotic (%) [2]: 37% and 53%
Population Fragmented Nuclei (%) [2]: 8% and 5%
Population Healthy Nuclei (%) [2]: 77% and 80%
Population Hoechst High Intensity Objects (%) [2]: 10% and 9%
Population Membrane Permeable-Phenotype (%) [2]: 0%
Population Mitochondria Different-Phenotype (%) [2]: 61% and 72%
Population Mitotic Cells (%) [2]: 62% and 46%
Population Normal (%) [2]: 89% and 90%
Population Pyknosed Nuclei (%) [2]: 14%
Population Tubulin-Different-Phenotype (%) [2]: 45% and 35%
Total Cell Count [2]: 379 and 315
Population Apoptotic (%) [3]: 20% and 40%
Population Fragmented Nuclei (%) [3]: 12% and 7%
Population Healthy Nuclei (%) [3]: 75% and 82%
Population Hoechst High Intensity Objects (%) [3]: 7% and 8%
Population Membrane Permeable-Phenotype (%) [3]: 0%
Population Mitochondria Different-Phenotype (%) [3]: 33% and 45%
Population Mitotic Cells (%) [3]: 80% and 60%
Population Normal (%) [3]: 92% and 91%
Population Pyknosed Nuclei (%) [3]: 11% and 10%
Population Tubulin-Different-Phenotype (%) [3]: 26% and 18%
Total Cell Count [3]: 546 and 379
Population Apoptotic (%) [4]: 40% and 28%
Population Fragmented Nuclei (%) [4]: 9% and 11%
Population Healthy Nuclei (%) [4]: 81% and 77%
Population Hoechst High Intensity Objects (%) [4]: 10% and 11%
Population Membrane Permeable-Phenotype (%) [4]: 1% and 0%
Population Mitochondria Different-Phenotype (%) [4]: 40% and 58%
Population Mitotic Cells (%) [4]: 60% and 71%
Population Normal (%) [4]: 89% and 88%
Population Pyknosed Nuclei (%) [4]: 8% and 11%
Population Tubulin-Different-Phenotype (%) [4]: 32% and 24%
Total Cell Count [4]: 502 and 388
Population Apoptotic (%) [5]: 24% and 46%
Population Fragmented Nuclei (%) [5]: 16% and 12%
Population Healthy Nuclei (%) [5]: 78% and 82%
Population Hoechst High Intensity Objects (%) [5]: 3% and 6%
Population Membrane Permeable-Phenotype (%) [5]: 1% and 0%
Population Mitochondria Different-Phenotype (%) [5]: 16% and 23%
Population Mitotic Cells (%) [5]: 75% and 53%
Population Normal (%) [5]: 96% and 93%
Population Pyknosed Nuclei (%) [5]: 5%
Population Tubulin-Different-Phenotype (%) [5]: 12% and 13%
Total Cell Count [5]: 965 and 522
Population Apoptotic (%) [6]: 27% and 36%
Population Fragmented Nuclei (%) [6]: 13% and 11%
Population Healthy Nuclei (%) [6]: 79% and 82%
Population Hoechst High Intensity Objects (%) [6]: 9% and 6%
Population Membrane Permeable-Phenotype (%) [6]: 0%
Population Mitochondria Different-Phenotype (%) [6]: 27% and 32%
Population Mitotic Cells (%) [6]: 72% and 63%
Population Normal (%) [6]: 90% and 93%
Population Pyknosed Nuclei (%) [6]: 7% and 5%
Population Tubulin-Different-Phenotype (%) [6]: 17% and 19%
Total Cell Count [6]: 742 and 573

CN1CCN2c3ccccc3Cc3ccccc3C2C1.Cl (configuration not stated) [MIANSERIN HYDROCHLORIDE]
Population Apoptotic (%) [1]: 23% and 46%
Population Fragmented Nuclei (%) [1]: 5% and 7%
Population Healthy Nuclei (%) [1]: 79% and 77%
Population Hoechst High Intensity Objects (%) [1]: 5% and 10%
Population Membrane Permeable-Phenotype (%) [1]: 0%
Population Mitochondria Different-Phenotype (%) [1]: 36% and 63%
Population Mitotic Cells (%) [1]: 76% and 53%
Population Normal (%) [1]: 94% and 89%
Population Pyknosed Nuclei (%) [1]: 14%
Population Tubulin-Different-Phenotype (%) [1]: 21% and 17%
Total Cell Count [1]: 338 and 376
Population Apoptotic (%) [2]: 34% and 42%
Population Fragmented Nuclei (%) [2]: 5%
Population Healthy Nuclei (%) [2]: 81% and 85%
Population Hoechst High Intensity Objects (%) [2]: 9% and 4%
Population Membrane Permeable-Phenotype (%) [2]: 1% and 0%
Population Mitochondria Different-Phenotype (%) [2]: 45% and 53%
Population Mitotic Cells (%) [2]: 65% and 57%
Population Normal (%) [2]: 90% and 95%
Population Pyknosed Nuclei (%) [2]: 13% and 8%
Population Tubulin-Different-Phenotype (%) [2]: 40% and 28%
Total Cell Count [2]: 410 and 491
Population Apoptotic (%) [3]: 22% and 26%
Population Fragmented Nuclei (%) [3]: 9% and 10%
Population Healthy Nuclei (%) [3]: 80%
Population Hoechst High Intensity Objects (%) [3]: 1% and 8%
Population Membrane Permeable-Phenotype (%) [3]: 0%
Population Mitochondria Different-Phenotype (%) [3]: 21% and 37%
Population Mitotic Cells (%) [3]: 77% and 73%
Population Normal (%) [3]: 98% and 91%
Population Pyknosed Nuclei (%) [3]: 10% and 9%
Population Tubulin-Different-Phenotype (%) [3]: 14% and 16%
Total Cell Count [3]: 479 and 486
Population Apoptotic (%) [4]: 24% and 32%
Population Fragmented Nuclei (%) [4]: 8% and 5%
Population Healthy Nuclei (%) [4]: 77% and 84%
Population Hoechst High Intensity Objects (%) [4]: 5% and 3%
Population Membrane Permeable-Phenotype (%) [4]: 0%
Population Mitochondria Different-Phenotype (%) [4]: 31% and 36%
Population Mitotic Cells (%) [4]: 75% and 67%
Population Normal (%) [4]: 94% and 96%
Population Pyknosed Nuclei (%) [4]: 14% and 10%
Population Tubulin-Different-Phenotype (%) [4]: 34% and 21%
Total Cell Count [4]: 486 and 612
Population Apoptotic (%) [5]: 13% and 37%
Population Fragmented Nuclei (%) [5]: 15% and 16%
Population Healthy Nuclei (%) [5]: 77% and 78%
Population Hoechst High Intensity Objects (%) [5]: 1% and 3%
Population Membrane Permeable-Phenotype (%) [5]: 1% and 0%
Population Mitochondria Different-Phenotype (%) [5]: 15% and 18%
Population Mitotic Cells (%) [5]: 86% and 62%
Population Normal (%) [5]: 98% and 96%
Population Pyknosed Nuclei (%) [5]: 6% and 4%
Population Tubulin-Different-Phenotype (%) [5]: 9%
Total Cell Count [5]: 812 and 761
Population Apoptotic (%) [6]: 24% and 35%
Population Fragmented Nuclei (%) [6]: 14%
Population Healthy Nuclei (%) [6]: 76% and 79%
Population Hoechst High Intensity Objects (%) [6]: 2% and 1%
Population Membrane Permeable-Phenotype (%) [6]: 0% and 1%
Population Mitochondria Different-Phenotype (%) [6]: 18% and 14%
Population Mitotic Cells (%) [6]: 75% and 64%
Population Normal (%) [6]: 97% and 98%
Population Pyknosed Nuclei (%) [6]: 8% and 6%
Population Tubulin-Different-Phenotype (%) [6]: 17% and 11%
Total Cell Count [6]: 702 and 860
